From ChEMBL document CHEMBL3352101, “Synthesis and inhibitory activity on hepatitis C virus RNA replication of 4-(1,1,1,3,3,3-hexafluoro-2-hydroxy-2-propyl)aniline analogs” (Bioorg Med Chem Lett, 2014) come the findings set out here.

What is called EC50 is the concentration that produces a half-maximal response. A lower EC50 goes with greater potency. Usually CC50 stands for the concentration giving 50% cytotoxicity. A high value points to better tolerance by the cells.

Activity calls are given as the source filed them. The calls are words filed in the database; no cut-off is given here.

Data set [1] concerns Hepatitis C virus. In words: Inhibition of HCV RNA replication in human Li23 cells (ORL8 system) by renilla luciferase reporter gene based replication assay. The format is functional, organism-based, Hepacivirus hominis. For orientation: A reporter such as luciferase makes a cellular process visible.
Data set [2] can be described thus: Cytotoxicity against human Li23 cells by WST assay.
Data set [3] can be described thus: Selectivity index, ratio of CC50 against human Li23 cells to EC50 against HCV RNA replication in human Li23 cells. In a few lines: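 SI was calculated as CC50/EC50. CC50 in Li23 cells came from a WST-1 assay. EC50 came from the ORL8 genome-length HCV RNA Renilla luciferase replication assay. All assays were done in triplicate.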
Data set [4] deals with Hepatitis C virus. In words: Inhibition of HCV RNA replication in human Li23 cells (ORL8 system) in presence of 1 IU/mL IFN-alpha by renilla luciferase reporter gene based replication assay. In kind it is functional, organism-based. The note with it: Hepacivirus hominis. In outline:
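Li23 human hepatoma cells carrying replicating genome-length HCV RNA with a Renilla luciferase reporter (ORL8). Test compound given at a range of concentrations together with IFN-alpha at 1 IU/mL, with a vehicle control. HCV RNA replication read as luciferase reporter activity. Assays run in triplicate.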

Data set [5] relates to Hepatitis C virus. Kind of data set: Inhibition of HCV RNA replication in human HuH7 cells (OR6 system) by renilla luciferase reporter gene based replication assay. In kind it is functional, organism-based, Hepacivirus hominis. The note with it: Huh-7. In a few lines: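 The OR6 system carries genome-length HCV RNA with a Renilla luciferase reporter in HuH-7 hepatoma cells. Replication inhibition was measured and EC50 determined from runs done in triplicate.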

In data set [6] the test system is Hepatitis C virus. Kind of data set: Potentiation of 1 IU/mL IFN-alpha-induced inhibition of HCV RNA replication in human Li23 cells (ORL8 system) by renilla luciferase reporter gene based replication assay. In kind it is functional, organism-based. Particulars: Hepacivirus hominis. In outline:
(§1)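 Genome-length HCV RNA replication was read by Renilla luciferase in ORL8 (Li23) cells. Increasing compound concentrations were combined with IFN-α alone (1 IU/mL) or with IFN-α plus ribavirin (1 IU/mL + 6.3 µM; 4 IU/mL + ribavirin also tested). Assays were done in triplicate.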

Data set [7] has as its system Li23. In words: Induction of ROS generation in human Li23 cells (ORL8 system). In kind it is functional, cell-based. In a few lines: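 ROS production in the ORL8 genome-length HCV RNA replicon system (Li23 cells) was measured by FACS analysis at a series of compound concentrations.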
The subject of data set [8] is Hepatitis C virus. In words: Inhibition of HCV RNA replication in human Li23 cells (ORL8 system) at 5 uM in presence of 10 to 200 uM vitamin E by renilla luciferase reporter gene based replication assay. The format is functional, organism-based. Particulars: Hepacivirus hominis. In outline: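 Genome-length HCV RNA replication was measured by Renilla luciferase in ORL8 (Li23) cells. Vitamin E was given at various concentrations, with the test compound absent or present at 5 µM. Assays were done in triplicate.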

Data set [9] relates to Hepatitis C virus. In words: Potentiation of 1 IU/mL IFN-alpha and 6.3 uM ribavirin-induced inhibition of HCV RNA replication in human Li23 cells (ORL8 system) by renilla luciferase reporter gene based replication assay. Particulars: Hepacivirus hominis. The format is functional, organism-based. In outline: as §1

`Cc1cc(C(O)(C(F)(F)F)C(F)(F)F)ccc1N(C)C(=O)c1ccccc1` yielded a concentration for a half-maximal effect (EC50) in [1] of 1.7 µM. This molecule also came in with a cytotoxic concentration (CC50) in data set [2] of 9 µM. Besides, the “Ratio CC50/EC50” value in data set [3] was 5.3.
For `CCCCC(=O)N(C)c1ccc(C(O)(C(F)(F)F)C(F)(F)F)cc1`, in that order: 2.3 µM, 26 µM and 11.
For `CCN(C(=O)c1ccccc1)c1ccc(C(O)(C(F)(F)F)C(F)(F)F)cc1`, in that order: 0.78 µM, 19 µM and 24.
For `CC(=O)N(C)c1ccc(C(O)(C(F)(F)F)C(F)(F)F)cc1`, in that order: 14 µM, 40 µM and 2.9.
Consider `CN(C(=O)Nc1ccccc1)c1ccc(C(O)(C(F)(F)F)C(F)(F)F)cc1`, for which the EC50 in [1] stood at 5.7 µM. In data set [2], the cytotoxic concentration (CC50) was more than 20 µM.
Take `Cc1ccccc1C(=O)N(C)c1ccc(C(O)(C(F)(F)F)C(F)(F)F)cc1`: the EC50 in data set [1] was 17 µM. In addition, the 50% cytotoxic concentration (CC50) in data set [2] stood at 38 µM. Also, the “Ratio CC50/EC50” value in [3] is on record as 2.2.
As to `Cc1ccc(S(=O)(=O)N(C)c2ccc(C(O)(C(F)(F)F)C(F)(F)F)cc2)cc1`, a half-maximal effect in data set [1] (EC50) was put at 0.44 µM. Moreover, the CC50 in data set [2] amounted to 15 µM. For the same molecule, the “Ratio CC50/EC50” value in data set [3] was 34.
For `CN(C(=O)C12CC3CC(CC(C3)C1)C2)c1ccc(C(O)(C(F)(F)F)C(F)(F)F)cc1`, in that order: 1 µM, 17 µM and 17.
For `O=C(c1ccccc1)N(Cc1ccccc1)c1ccc(C(O)(C(F)(F)F)C(F)(F)F)cc1`, in that order: 2.9 µM, 7.5 µM and 2.6.
For `O=C(Nc1ccc(C(O)(C(F)(F)F)C(F)(F)F)cc1)c1ccccc1`, in that order: 4.1 µM, 12 µM and 2.9.
`CN(C(=O)c1ccccc1)c1ccc(C(OCCO)(C(F)(F)F)C(F)(F)F)cc1` returned an EC50 in [1] of 11 µM. In addition, the 50% cytotoxic concentration (CC50) in data set [2] is more than 20 µM.
Turning to `Cc1cc(N(C)C(=O)c2ccccc2)ccc1C(O)(C(F)(F)F)C(F)(F)F`, in data set [1], the EC50 was more than 100 µM. Further, it took 87 µM to reach half-maximal cytotoxicity in data set [2] (CC50).
`CN(C(=O)C1CCCCC1)c1ccc(C(O)(C(F)(F)F)C(F)(F)F)cc1` gave a half-maximal effective concentration (EC50) in [1] of 0.23 µM. This molecule also returned a 50% cytotoxic concentration (CC50) in data set [2] of 20 µM. The “Ratio CC50/EC50” value in data set [3] is reported as 87.
For `CN(C(=O)c1ccsc1)c1ccc(C(O)(C(F)(F)F)C(F)(F)F)cc1`, in that order: 17 µM, 44 µM and 2.6.
For `CN(c1ccc(C(O)(C(F)(F)F)C(F)(F)F)cc1)S(=O)(=O)c1cccc(F)c1`, in that order: 0.36 µM, 19 µM and 53.
For `Cc1cccc(S(=O)(=O)N(C)c2ccc(C(O)(C(F)(F)F)C(F)(F)F)cc2)c1`, in that order: 0.35 µM, 11 µM and 31.
As to `CCCN(C(=O)c1ccccc1)c1ccc(C(O)(C(F)(F)F)C(F)(F)F)cc1`, a half-maximal response in [1] (EC50) required 3.5 µM. In data set [2], this molecule had a CC50 of 15 µM. In addition, the “Ratio CC50/EC50” value in data set [3] is reported as 4.3.
For `COc1ccc(S(=O)(=O)N(C)c2ccc(C(O)(C(F)(F)F)C(F)(F)F)cc2)cc1`, in that order: 1.4 µM, 7.9 µM and 5.6.
For `Cc1cccc(C(=O)N(C)c2ccc(C(O)(C(F)(F)F)C(F)(F)F)cc2)c1`, in that order: 5.8 µM, 20 µM and 3.4.
Turning to `CN(c1ccc(C(O)(C(F)(F)F)C(F)(F)F)cc1)S(=O)(=O)c1ccccc1Br`, a half-maximal response in data set [1] (EC50) required 0.5 µM. Further, the CC50 in data set [2] amounted to 9.1 µM. In addition, the “Ratio CC50/EC50” value in data set [3] worked out at 18.
Take `CCCC(=O)N(C)c1ccc(C(O)(C(F)(F)F)C(F)(F)F)cc1`: the EC50 in [1] is 3.8 µM. In data set [2], the CC50 is more than 100 µM.
`CN(C(=O)c1ccccc1)c1ccccc1C(O)(C(F)(F)F)C(F)(F)F` showed an EC50 in [1] of more than 20 µM. For the same molecule, in data set [2], the CC50 was more than 20 µM.
In data set [1], `Cc1ccccc1S(=O)(=O)N(C)c1ccc(C(O)(C(F)(F)F)C(F)(F)F)cc1` displayed a concentration giving a half-maximal response (EC50) of 0.36 µM. This molecule came in with a CC50 in [2] of 12 µM. Further, the “Ratio CC50/EC50” value in data set [3] came to 33.
Take `NC(=O)c1ncn([C@@H]2O[C@H](CO)[C@@H](O)[C@H]2O)n1` [RIBAVIRIN]: the EC50 in data set [1] turned out to be 8.7 µM. Also, the inhibition entry in [4] was “Active”.
For `CN(C(=O)c1ccccc1)c1ccc(C(O)(C(F)(F)F)C(F)(F)F)cc1`, the EC50 in data set [1] is 0.32 µM; in [5], more than 20 µM. In [2], this molecule showed a half-maximal cytotoxic concentration (CC50) of 65 µM. For the same molecule, the “Ratio CC50/EC50” value in data set [3] was determined as 203.
On to `COc1cccc(S(=O)(=O)N(C)c2ccc(C(O)(C(F)(F)F)C(F)(F)F)cc2)c1`, for which the EC50 in [1] came to 2.1 µM. In [2], this molecule gave a half-maximal cytotoxic concentration (CC50) of 13 µM. Also, the “Ratio CC50/EC50” value in [3] came to 6.2.
For `CN(Cc1ccccc1)c1ccc(C(O)(C(F)(F)F)C(F)(F)F)cc1`, in that order: 3 µM, 13 µM and 4.3.
`CN(C(=O)Cc1ccccc1)c1ccc(C(O)(C(F)(F)F)C(F)(F)F)cc1` displayed an EC50 in [1] of more than 100 µM. It took 27 µM to reach half-maximal cytotoxicity in data set [2] (CC50).
As to `CN(C(=O)c1ccccn1)c1ccc(C(O)(C(F)(F)F)C(F)(F)F)cc1`, in data set [1], the 50% effective concentration (EC50) is more than 100 µM. Besides, in data set [2], the half-maximal cytotoxic concentration (CC50) is more than 100 µM.
On to `Cc1ccc(C(=O)N(C)c2ccc(C(O)(C(F)(F)F)C(F)(F)F)cc2)cc1`, for which the midpoint of the response in [1], the EC50, lay at 10 µM. The molecule further had a 50% cytotoxic concentration (CC50) in [2] of 26 µM. Also, the “Ratio CC50/EC50” value in data set [3] turned out to be 2.6.
In turn, `CN(c1ccc(C(O)(C(F)(F)F)C(F)(F)F)cc1)S(=O)(=O)c1ccccc1` came in with a concentration for a half-maximal effect (EC50) in data set [1] of 0.19 µM. Also, the IC60 in data set [1] came to 5 µM. The Activity result in [6], in data set [7] and in data set [9] was “Dose-dependent effect” each time. In data set [8], the inhibition entry was “inactive”. This molecule also came in with a CC50 in data set [2] of 16 µM. For the same molecule, in [3], the “Ratio CC50/EC50” value came to 84.
Turning to `CN(c1ccc(C(O)(C(F)(F)F)C(F)(F)F)cc1)S(=O)(=O)c1ccccc1Cl`, in [1], the concentration giving a half-maximal response (EC50) is 0.17 µM. This molecule also registered a CC50 in data set [2] of 15 µM. The “Ratio CC50/EC50” value in data set [3] was 88.
For `CN(C(=O)c1cccnc1)c1ccc(C(O)(C(F)(F)F)C(F)(F)F)cc1`, in that order: 45 µM, 63 µM and 1.4.
For `CN(C(=O)c1cccs1)c1ccc(C(O)(C(F)(F)F)C(F)(F)F)cc1`, in that order: 2.6 µM, 33 µM and 13.
